Results as given in ChEMBL document CHEMBL3259739, “Synthesis and structure-activity relationship of trisubstituted thiazoles as Cdc7 kinase inhibitors” (Eur J Med Chem, 2014).
Calls of active or inactive are those of the source.

Tests used:
[1] = Intrinsic clearance in mouse liver microsomes at 1 uM after 30 mins by reverse phase HPLC analysis in presence of NADPH; assay type: ADME; conditions: read-out: CLH
How it was run: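 Reactions were stopped with MeCN after 0 or 30 min. Samples were analysed by reverse-phase HPLC–tandem MS to give intrinsic clearance (µl/min/mg).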

CDK9/cyclin T1 = CDK9/cyclin T1 (Homo sapiens, UniProt P50750); assay: Inhibition of CDK9/Cyclin-T1 (unknown origin) by homogeneous time-resolved fluorescence assay; assay type: protein-complex assay
CDK9/cyclin T1, sequence (O60563 whole entry): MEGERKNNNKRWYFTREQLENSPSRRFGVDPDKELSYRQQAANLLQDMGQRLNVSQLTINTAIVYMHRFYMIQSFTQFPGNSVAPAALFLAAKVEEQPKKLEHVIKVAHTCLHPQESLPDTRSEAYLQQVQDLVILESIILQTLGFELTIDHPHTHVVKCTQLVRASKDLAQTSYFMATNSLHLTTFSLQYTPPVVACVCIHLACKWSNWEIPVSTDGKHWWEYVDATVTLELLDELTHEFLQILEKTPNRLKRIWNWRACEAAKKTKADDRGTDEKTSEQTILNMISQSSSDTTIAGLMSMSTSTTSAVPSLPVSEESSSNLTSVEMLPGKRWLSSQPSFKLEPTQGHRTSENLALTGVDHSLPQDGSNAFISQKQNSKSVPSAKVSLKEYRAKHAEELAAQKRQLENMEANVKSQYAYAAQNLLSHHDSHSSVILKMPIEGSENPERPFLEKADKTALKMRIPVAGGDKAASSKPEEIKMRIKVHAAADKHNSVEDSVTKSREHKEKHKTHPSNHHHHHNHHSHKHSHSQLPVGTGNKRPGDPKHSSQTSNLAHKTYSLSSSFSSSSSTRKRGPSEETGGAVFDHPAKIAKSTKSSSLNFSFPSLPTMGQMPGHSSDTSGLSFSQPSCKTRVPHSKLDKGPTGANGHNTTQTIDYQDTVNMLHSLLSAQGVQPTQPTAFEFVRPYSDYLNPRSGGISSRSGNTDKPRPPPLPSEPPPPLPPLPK
CDK9/cyclin T1, sequence (P50750 whole entry): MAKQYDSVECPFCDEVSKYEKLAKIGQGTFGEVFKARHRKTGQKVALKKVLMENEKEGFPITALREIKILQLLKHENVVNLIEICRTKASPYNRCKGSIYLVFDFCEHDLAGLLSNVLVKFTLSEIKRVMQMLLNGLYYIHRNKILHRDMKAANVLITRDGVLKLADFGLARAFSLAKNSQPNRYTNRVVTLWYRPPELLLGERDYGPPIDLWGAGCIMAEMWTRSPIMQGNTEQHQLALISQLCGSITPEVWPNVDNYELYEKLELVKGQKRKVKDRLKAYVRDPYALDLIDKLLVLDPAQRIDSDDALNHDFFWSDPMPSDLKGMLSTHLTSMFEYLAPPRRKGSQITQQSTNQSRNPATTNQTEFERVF
How it was run: (§1)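 Counter-screens by HTRF kinase assays: CDK1/Cyclin B and CDK4/Cyclin D1 in HTRF format, CDK9/Cyclin T1 with a 4eBP1 ULight substrate, and the CK2 tetramer with a TopoII ULight substrate.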

HCT-116 [2] = assay: Inhibition of DNA synthesis in human HCT116 cells after 2 days by BrdU incorporation assay; assay type: functional, cell-based; conditions: HCT-116, 48 h
HCT-116 [3] = assay: Induction of apoptosis in human HCT116 cells assessed as activation of caspase 3/7; assay type: functional, cell-based
[4] = biological target: Cyclin-dependent kinase 1/cyclin B1 (Homo sapiens, UniProt P06493); assay: Inhibition of CDK1/Cyclin-B (unknown origin) by homogeneous time-resolved fluorescence assay; assay type: protein-complex assay; how it was run: as §1
Cyclin-dependent kinase 1/cyclin B1, sequence (P06493 whole entry): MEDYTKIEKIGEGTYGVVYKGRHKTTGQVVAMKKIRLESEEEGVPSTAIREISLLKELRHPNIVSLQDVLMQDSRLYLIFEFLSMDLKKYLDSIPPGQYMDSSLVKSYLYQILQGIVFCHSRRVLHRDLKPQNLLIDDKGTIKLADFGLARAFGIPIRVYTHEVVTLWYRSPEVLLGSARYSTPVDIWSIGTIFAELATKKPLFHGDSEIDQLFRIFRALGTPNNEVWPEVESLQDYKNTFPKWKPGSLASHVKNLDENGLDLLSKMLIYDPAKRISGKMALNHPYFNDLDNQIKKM
Cyclin-dependent kinase 1/cyclin B1, sequence (P14635 whole entry, further chain): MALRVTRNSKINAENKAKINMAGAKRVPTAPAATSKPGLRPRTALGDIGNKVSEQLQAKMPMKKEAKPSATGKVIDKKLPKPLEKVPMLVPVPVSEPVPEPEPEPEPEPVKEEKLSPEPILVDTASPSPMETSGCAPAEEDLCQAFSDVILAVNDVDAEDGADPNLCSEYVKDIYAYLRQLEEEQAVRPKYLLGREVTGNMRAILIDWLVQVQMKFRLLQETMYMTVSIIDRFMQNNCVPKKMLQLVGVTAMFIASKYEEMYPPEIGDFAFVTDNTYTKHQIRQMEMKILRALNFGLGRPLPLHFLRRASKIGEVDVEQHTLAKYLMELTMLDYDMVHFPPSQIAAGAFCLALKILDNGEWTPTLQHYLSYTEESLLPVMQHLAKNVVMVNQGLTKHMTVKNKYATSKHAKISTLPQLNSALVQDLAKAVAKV

[5] = biological target: T1, CDC7/DBF4 (Cell division cycle 7-related protein kinase/Activator of S phase kinase) (Homo sapiens, UniProt O00311); assay: (§2) Inhibition of Cdc7/Dbf4 in human HCT116 cells assessed as reduction of MCM2 phosphorylation after 14 hrs; assay type: cell-based, HCT-116
T1 sequence (Q9UBU7 whole entry): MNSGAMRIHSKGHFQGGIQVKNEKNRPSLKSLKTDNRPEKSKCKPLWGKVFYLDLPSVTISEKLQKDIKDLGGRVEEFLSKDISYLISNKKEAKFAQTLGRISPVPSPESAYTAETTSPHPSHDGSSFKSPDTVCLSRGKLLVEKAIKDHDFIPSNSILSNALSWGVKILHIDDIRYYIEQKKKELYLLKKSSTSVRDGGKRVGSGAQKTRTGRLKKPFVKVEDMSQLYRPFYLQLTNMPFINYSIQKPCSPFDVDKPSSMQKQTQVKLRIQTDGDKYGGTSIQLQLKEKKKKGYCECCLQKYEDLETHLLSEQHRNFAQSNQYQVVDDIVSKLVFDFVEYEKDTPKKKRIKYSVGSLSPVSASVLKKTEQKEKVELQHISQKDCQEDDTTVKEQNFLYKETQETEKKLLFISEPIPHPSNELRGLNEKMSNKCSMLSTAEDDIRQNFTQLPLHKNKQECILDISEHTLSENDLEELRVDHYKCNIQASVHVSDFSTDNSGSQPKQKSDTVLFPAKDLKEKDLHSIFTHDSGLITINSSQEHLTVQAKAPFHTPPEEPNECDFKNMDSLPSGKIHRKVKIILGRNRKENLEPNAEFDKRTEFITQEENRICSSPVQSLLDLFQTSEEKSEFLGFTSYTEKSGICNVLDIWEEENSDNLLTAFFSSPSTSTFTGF
T1 sequence (O00311 whole entry): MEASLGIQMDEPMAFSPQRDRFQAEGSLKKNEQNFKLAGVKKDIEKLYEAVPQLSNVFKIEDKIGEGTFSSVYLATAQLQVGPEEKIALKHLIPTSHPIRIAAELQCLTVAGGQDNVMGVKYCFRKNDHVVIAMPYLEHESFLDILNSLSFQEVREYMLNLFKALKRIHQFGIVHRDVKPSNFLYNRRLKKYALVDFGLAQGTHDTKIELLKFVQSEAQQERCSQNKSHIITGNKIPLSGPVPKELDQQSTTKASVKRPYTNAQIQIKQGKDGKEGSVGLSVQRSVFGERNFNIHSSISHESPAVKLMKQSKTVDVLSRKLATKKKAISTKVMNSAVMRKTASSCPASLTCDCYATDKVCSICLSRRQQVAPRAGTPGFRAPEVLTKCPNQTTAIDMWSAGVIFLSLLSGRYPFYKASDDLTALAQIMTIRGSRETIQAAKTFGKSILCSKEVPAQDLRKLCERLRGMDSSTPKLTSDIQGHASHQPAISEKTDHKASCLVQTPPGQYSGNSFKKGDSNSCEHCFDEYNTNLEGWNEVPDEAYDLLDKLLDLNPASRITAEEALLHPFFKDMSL
How it was run: (§3)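 HCT-116 cells were exposed to inhibitor across a 22-point dose response for 14 h. They were then immunostained for phospho-serine MCM2 using an Alexa Fluor 488 secondary, with a Hoechst nuclear counterstain. The percentage of cells with phospho-MCM2 signal above a threshold was scored by high-content imaging, and IC50 values were derived from that.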

[6] = biological target: Serine/threonine-protein kinase pim-1 (Homo sapiens, UniProt P11309); assay: Inhibition of Pim1 (unknown origin) by homogeneous time-resolved fluorescence assay
Serine/threonine-protein kinase pim-1, sequence (P11309 whole entry): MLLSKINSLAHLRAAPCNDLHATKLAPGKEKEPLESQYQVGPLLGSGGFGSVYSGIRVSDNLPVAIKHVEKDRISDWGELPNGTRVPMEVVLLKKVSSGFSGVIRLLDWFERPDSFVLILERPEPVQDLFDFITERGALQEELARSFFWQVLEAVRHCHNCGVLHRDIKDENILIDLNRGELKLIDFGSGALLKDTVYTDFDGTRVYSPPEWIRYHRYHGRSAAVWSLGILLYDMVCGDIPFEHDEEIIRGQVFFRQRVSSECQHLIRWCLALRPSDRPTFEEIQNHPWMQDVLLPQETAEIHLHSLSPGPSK
How it was run: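 Pim1 counter-screened biochemically with a homogeneous time-resolved fluorescence (HTRF) kinase assay.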

Casein kinase II = Casein kinase II (Homo sapiens, UniProt P19784+P67870+P68400); assay: Inhibition of CK2 (unknown origin) by homogeneous time-resolved fluorescence assay; assay type: protein-complex assay; how it was run: as §1
Casein kinase II, sequence (P67870 whole entry): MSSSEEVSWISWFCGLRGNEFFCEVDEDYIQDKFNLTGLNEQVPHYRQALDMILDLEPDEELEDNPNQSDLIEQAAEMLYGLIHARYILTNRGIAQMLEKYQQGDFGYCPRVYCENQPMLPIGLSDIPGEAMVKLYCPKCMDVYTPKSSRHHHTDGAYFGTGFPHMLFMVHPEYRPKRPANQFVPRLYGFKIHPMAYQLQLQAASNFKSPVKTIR
Casein kinase II, sequence (P68400 whole entry): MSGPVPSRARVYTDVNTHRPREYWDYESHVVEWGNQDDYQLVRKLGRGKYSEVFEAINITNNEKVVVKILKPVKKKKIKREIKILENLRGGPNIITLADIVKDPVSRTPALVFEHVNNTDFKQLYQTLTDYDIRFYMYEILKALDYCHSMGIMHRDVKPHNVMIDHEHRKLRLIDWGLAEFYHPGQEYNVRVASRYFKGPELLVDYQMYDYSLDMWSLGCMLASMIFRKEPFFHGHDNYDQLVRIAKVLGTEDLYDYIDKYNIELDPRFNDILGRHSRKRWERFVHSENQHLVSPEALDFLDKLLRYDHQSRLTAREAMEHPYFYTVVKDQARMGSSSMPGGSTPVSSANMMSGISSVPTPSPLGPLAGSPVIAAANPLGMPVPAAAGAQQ
Casein kinase II, sequence (P19784 whole entry): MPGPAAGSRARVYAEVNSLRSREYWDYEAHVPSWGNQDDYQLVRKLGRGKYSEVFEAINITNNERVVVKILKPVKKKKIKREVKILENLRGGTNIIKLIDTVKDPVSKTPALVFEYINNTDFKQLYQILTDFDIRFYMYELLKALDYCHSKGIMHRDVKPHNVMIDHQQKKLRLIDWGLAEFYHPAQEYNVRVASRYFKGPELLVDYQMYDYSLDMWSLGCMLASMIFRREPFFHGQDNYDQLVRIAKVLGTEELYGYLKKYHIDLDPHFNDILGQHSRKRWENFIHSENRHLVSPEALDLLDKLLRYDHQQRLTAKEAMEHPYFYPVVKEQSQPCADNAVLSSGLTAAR

[7] = biological target: Cyclin-dependent kinase 4/cyclin D1 (Homo sapiens, UniProt P11802); assay: Inhibition of CDK4/Cyclin-D1 (unknown origin) by homogeneous time-resolved fluorescence assay; assay type: protein-complex assay; how it was run: as §1
Cyclin-dependent kinase 4/cyclin D1, sequence (P11802 whole entry, canonical isoform): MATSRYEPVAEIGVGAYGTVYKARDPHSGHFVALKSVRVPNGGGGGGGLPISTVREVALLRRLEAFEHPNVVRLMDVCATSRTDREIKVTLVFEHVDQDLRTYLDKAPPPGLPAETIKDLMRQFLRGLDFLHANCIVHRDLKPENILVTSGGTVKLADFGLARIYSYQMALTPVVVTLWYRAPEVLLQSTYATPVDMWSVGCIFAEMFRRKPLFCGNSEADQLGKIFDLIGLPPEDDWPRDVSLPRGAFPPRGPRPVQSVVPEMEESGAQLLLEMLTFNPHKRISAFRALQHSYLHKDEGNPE
Cyclin-dependent kinase 4/cyclin D1, sequence (P24385 whole entry, further chain, canonical isoform): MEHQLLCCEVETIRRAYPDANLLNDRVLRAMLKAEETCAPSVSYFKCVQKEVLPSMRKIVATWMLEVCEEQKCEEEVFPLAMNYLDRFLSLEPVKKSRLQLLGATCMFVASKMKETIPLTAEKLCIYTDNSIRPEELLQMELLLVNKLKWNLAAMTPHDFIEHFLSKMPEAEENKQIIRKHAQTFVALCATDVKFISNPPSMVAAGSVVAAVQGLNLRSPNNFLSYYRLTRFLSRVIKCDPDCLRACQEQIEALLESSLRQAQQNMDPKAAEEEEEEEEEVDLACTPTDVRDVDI

[8] = biological target: Casein kinase I isoform delta (Homo sapiens, UniProt P48730); assay: Inhibition of CK1delta (unknown origin) by TR-FRET assay
How it was run: (§4)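 CK1 isoform inhibition measured in Lance TR-FRET kinase assays, reported as IC50.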

[9] = Inhibition of CK1gamma (unknown origin) by TR-FRET assay; design: species or system Homo sapiens; how it was run: as §4
[10] = biological target: Casein kinase I isoform alpha (Homo sapiens, UniProt P48729); assay: Inhibition of CK1alpha (unknown origin) by TR-FRET assay; how it was run: as §4
[11] = biological target: T1, CDC7/DBF4 (Cell division cycle 7-related protein kinase/Activator of S phase kinase); assay: Inhibition of Cdc7/Dbf4 (unknown origin) using 0.188 uM of ATP as substrate by AlphaScreen assay; assay type: protein-complex assay
How it was run: (§5)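 Mechanism-of-action AlphaScreen run with 6 nM Cdc7/Dbf4 and 10 nM biotinylated MCM2 substrate. […] Reaction time was 2 h. Phospho-Ser53 MCM2 was read by antibody-bound acceptor beads with streptavidin donor beads. Rates and Ki were fitted to a competitive inhibition model.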

rat MDR1 [12] = assay: Efflux ratio of permeability of the compound in pig LLC-PK1 cells expressing rat MDR1; assay type: ADME, cell-based, Sus scrofa
[13] = biological target: T1, CDC7/DBF4 (Cell division cycle 7-related protein kinase/Activator of S phase kinase); assay: Inhibition of Cdc7/Dbf4 (unknown origin) using 1.5 uM of ATP as substrate by AlphaScreen assay; assay type: protein-complex assay; how it was run: as §5
[14] = biological target: T1, CDC7/DBF4 (Cell division cycle 7-related protein kinase/Activator of S phase kinase); assay: Inhibition of Cdc7/Dbf4 (unknown origin) using 0.047 uM of ATP as substrate by AlphaScreen assay; assay type: protein-complex assay; how it was run: as §5
[15] = Apparent permeability of the compound in pig LLC-PK1 cells; assay type: ADME, cell-based, Sus scrofa
rat MDR1 [16] = assay: Apparent permeability of the compound in pig LLC-PK1 cells expressing rat MDR1; assay type: ADME, cell-based, Sus scrofa
[17] = Volume of distribution at steady state in Sprague-Dawley rat at 2 mg/kg, iv; assay type: ADME, organism-based; design: dose 2 mg/kg, route intravenous; conditions: in vivo, read-out: Vdss
Mus musculus [18] = assay: Inhibition of Cdc7/Dbf4 in NCR nude mouse xenografted with human HCT116 cells assessed as reduction of phosphorylated MCM2 level in tumor at 50 mg/kg, iv after 16 hrs; assay type: functional, organism-based; design: dose 50 mg/kg; conditions: HCT-116
How it was run: (§6)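 Female athymic NCR/nu mice, 4–6 weeks old, bearing subcutaneous HCT-116 xenografts (5 × 10^6 cells in Matrigel) grown to about 250 mm3. Single iv dose formulated in 20% HPbCD, 1% HPMC, 1% PluronicF68, pH7 at 10 mg/ml; three mice per group. Tumors were homogenized in Tris lysis buffer with protease and phosphatase inhibitors. MSD capture with total MCM2 antibody, then phospho-Ser53 or total MCM2 detection by chemiluminescence; inhibition taken from the phospho/total ratio.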

[19] = biological target: T1, CDC7/DBF4 (Cell division cycle 7-related protein kinase/Activator of S phase kinase); assay: Inhibition of Cdc7/Dbf4 (unknown origin) using 0.074 uM of ATP as substrate by AlphaScreen assay; assay type: protein-complex assay
[20] = biological target: T1, CDC7/DBF4 (Cell division cycle 7-related protein kinase/Activator of S phase kinase); assay: Inhibition of Cdc7/Dbf4 (unknown origin) using 0.111 uM of ATP as substrate by AlphaScreen assay; assay type: protein-complex assay
[21] = biological target: CDC7/DBF4 (Cell division cycle 7-related protein kinase/Activator of S phase kinase) (Homo sapiens) (UniProt Q9UBU7+O00311); assay: as §2; assay type: cell-based; conditions: HCT-116; how it was run: as §3
HCT-116 [22] = assay: Induction of aberrant mitosis in human HCT116 cells at 1.25 uM after 72 hrs […]; assay type: functional, cell-based
[23] = Half life in Sprague-Dawley rat at 2 mg/kg, iv; assay type: ADME, organism-based; design: dose 2 mg/kg, route intravenous; conditions: in vivo
HCT-116 [24] = assay: Cell cycle arrest in human HCT116 cells assessed as DNA accumulation at S/G2/M phase at 0.31 to 10 uM after 3 days using propidium iodide/RNase staining by flow cytometry; assay type: functional, cell-based
How it was run: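 HCT-116 cells exposed to inhibitor for 3 d at the indicated concentrations. Cells harvested with Cell Stripper buffer, fixed in 70% ethanol, stained with propidium iodide/RNase, and DNA content analysed by flow cytometry.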

[25] = Clearance in Sprague-Dawley rat at 2 mg/kg, iv; assay type: ADME, organism-based; design: dose 2 mg/kg, route intravenous; conditions: in vivo
[26] = Mean residence time in Sprague-Dawley rat at 2 mg/kg, iv; assay type: ADME, organism-based; design: dose 2 mg/kg, route intravenous; conditions: in vivo
[27] = biological target: T1, CDC7/DBF4 (Cell division cycle 7-related protein kinase/Activator of S phase kinase); assay: Inhibition of Cdc7/Dbf4 (unknown origin) using 0.037 uM of ATP as substrate by AlphaScreen assay; assay type: protein-complex assay
[28] = biological target: T1, CDC7/DBF4 (Cell division cycle 7-related protein kinase/Activator of S phase kinase); assay: Inhibition of Cdc7/Dbf4 (unknown origin) using 0.222 uM of ATP as substrate by AlphaScreen assay; assay type: protein-complex assay
[29] = AUC (0 to t) in Sprague-Dawley rat at 5 mg/kg, po; assay type: ADME, organism-based; design: dose 5 mg/kg, route oral; conditions: plasma
[30] = biological target: T1, CDC7/DBF4 (Cell division cycle 7-related protein kinase/Activator of S phase kinase); assay: Inhibition of Cdc7/Dbf4 (unknown origin) using 27 uM of ATP as substrate by AlphaScreen assay; assay type: protein-complex assay
Mus musculus [31] = assay: Inhibition of Cdc7/Dbf4 in NCR nude mouse xenografted with human HCT116 cells assessed as reduction of phosphorylated MCM2 level in tumor at 150 mg/kg, iv after 1 hr; assay type: functional; conditions: HCT-116, 1 h; how it was run: as §6
[32] = biological target: T1, CDC7/DBF4 (Cell division cycle 7-related protein kinase/Activator of S phase kinase); assay: Inhibition of Cdc7/Dbf4 (unknown origin) using 0.025 uM of ATP as substrate by AlphaScreen assay; assay type: protein-complex assay
[33] = biological target: T1, CDC7/DBF4 (Cell division cycle 7-related protein kinase/Activator of S phase kinase); assay: Inhibition of Cdc7/Dbf4 (unknown origin) using 6 uM of ATP as substrate by AlphaScreen assay; assay type: protein-complex assay

COc1ccc(-c2nc(-c3ccnc(N)n3)sc2C(N)=O)c(Cl)c1
microsomal CLint at 1 µM [1]: 155 µL/min/mg
IC50 (CDK9/cyclin T1): 729 nM
IC50 (HCT-116 [2]): 6900 nM
IC50 (HCT-116 [3]): > 50000 nM
IC50 [4]: > 50000 nM
IC50 [5]: 862 nM
IC50 [6]: > 1000 nM
IC50 (Casein kinase II): 65000 nM
IC50 [7]: > 50000 nM
IC50 [8]: 104 nM
IC50 [9]: 1900 nM
IC50 [10]: 545 nM

CCOC(=O)c1sc(-c2ccncc2)nc1O
IC50 [11]: 547 nM
efflux ratio (rat MDR1 [12]): 1
IC50 [13]: 318 nM
IC50 [14]: 405 nM
Papp [15]: ≥ 8.9 ×10⁻⁶ cm/s
Papp (rat MDR1 [16]): ≥ 8.9 ×10⁻⁶ cm/s

NC(=O)c1sc(-c2ccnc(N)n2)nc1-c1ccc(Cl)cc1Cl
microsomal CLint at 1 µM [1]: 57 µL/min/mg
Vd [17]: 4.43 L/kg
inhibition (Mus musculus [18]): inactive
IC50 (CDK9/cyclin T1): 749 nM
IC50 (HCT-116 [2]): 2600 nM
IC50 (HCT-116 [3]): > 50000 nM
IC50 [4]: > 50000 nM
IC50 [19]: 64 nM
IC50 [20]: 29 nM
IC50 [5]: 501 nM
IC90 [21]: 6370 nM
Activity (HCT-116 [22]): Active
half-life [23]: 6.56 h
Activity (HCT-116 [24]): Active
clearance [25]: 64.8 mL/min/kg
MRT [26]: 1.15 h
IC50 [27]: 63 nM
IC50 [28]: 35 nM
AUC(0-t) [29]: 83.3 ng·h/mL
IC50 [30]: 44 nM
inhibition in vivo at 150 mg/kg (Mus musculus [31]): 30%
IC50 [6]: > 1000 nM
IC50 (Casein kinase II): 29100 nM
IC50 [32]: 40 nM
IC50 [7]: > 50000 nM
IC50 [33]: 13 nM
IC50 [8]: 84 nM
IC50 [9]: 760 nM
IC50 [10]: 694 nM
